Experimental data gathered from unrelated publications.
Lines come from different studies, so protocols differ.
Target: Rho-associated protein kinase 2 (ROCK2, Homo sapiens, UniProt O75116)

`Cc1ccc(Nc2nccc(N(C)c3ccc4c(C)n(C)nc4c3)n2)cc1S(N)(=O)=O` has an inhibition of -27% (enzyme activity; inhibitor; 10 µM).
`CS(=O)(=O)Nc1cccc(-c2csc(NC(=O)CSc3nc4nccnc4c(=O)n3CCc3ccccc3)n2)c1` has an inhibition of 5% (enzyme activity; inhibitor; 10 µM).
With `Cc1ccc(C(=O)Nc2ccc(CN3CCN(C)CC3)c(C(F)(F)F)c2)cc1C#Cc1cnc2cccnn12` the remaining activity was 89% (enzyme activity; inhibitor; 23.5 nM).
`CNC(=O)c1cc(Oc2ccc(NC(=O)Nc3ccc(Cl)c(C(F)(F)F)c3)cc2)ccn1` has an inhibition of 38% (enzyme activity; inhibitor; 10 µM).
`COc1cc(Nc2cnc(C#N)c(O[C@H](C)CN(C)C)n2)ncc1-c1cnn(C)c1` gave a remaining activity of 40% (enzyme activity; inhibitor; radiometric; 10 µM).
`COc1cccc(CNC(=O)c2nc3scc(COCc4ccc(C(=O)O)cc4)c3c(=O)[nH]2)c1` has a remaining binding of 69.1% (cell-free assay; competition with immobilised ligand; 1 µM).
For `COc1cc2ncnc(Nc3ccc(Oc4ccccc4)cc3C)c2cc1OC`, the inhibition was 1% (enzyme activity; inhibitor; 1 µM).
For `CNCc1ccc(-c2cc(-c3nc(-c4ccc(S(=O)(=O)C(C)C)cc4)cnc3N)on2)cc1`, the inhibition was 13% (enzyme activity; inhibitor; 2 µM).
For `Cc1sc(C(=O)NC2COC2)cc1-n1cc(NC(=O)Nc2c(F)cccc2Cl)cn1`, the remaining activity was 93.6% (enzyme activity; inhibitor; 10 µM).
With `Cn1c(=O)n(-c2ccc(C(C)(C)C#N)cc2)c2c3cc(-c4cnc5ccccc5c4)ccc3ncc21` the remaining activity was 84% (enzyme activity; inhibitor; 10 µM).
`CN([C@@H]1CCc2c(CC(=O)O)c3ccccc3n2C1)S(=O)(=O)c1ccc(F)cc1` has a remaining binding of 100% (cell-free assay; competition with immobilised ligand; 1 µM).
The remaining signal of `c1ccc2c(-c3ccncc3)c[nH]c2c1` is reported as 71.9% (cell-free assay; 0.5 µM).
`CCOc1cc(-c2nncn2C)ccc1Nc1ncc2cc(C)nc(NCC(C)(C)C)c2n1` gave an inhibition of under 15% (enzyme activity; inhibitor; FRET; 1 µM).
The remaining binding of `CCS(=O)(=O)c1cc2cc(C[C@@](O)(CC(C)(C)c3ccc(F)cc3C(N)=O)C(F)(F)F)[nH]c2cn1` is reported as 76% (cell-free assay; competition with immobilised ligand; 1 µM).
With `C[C@@H](N)[C@H]1CC[C@H](C(=O)Nc2ccncc2)CC1` the remaining signal was 26.3% (cell-free assay; 0.5 µM).
For `O=C(NCc1ncc(C(F)(F)F)cc1Cl)c1ccc2c(c1)C1(CCS(=O)(=O)CC1)[C@H](C1CC1)N2S(=O)(=O)c1ccc(F)cc1`, the remaining binding was 95% (cell-free assay; competition with immobilised ligand; 1 µM).
`Cn1cncc1C1=CN(c2ncnc3[nH]cnc23)CCS1` has an inhibition of 19.6% (enzyme activity; inhibitor; radiometric; 50 nM).
With `CN(C)CC#Cc1ccc(OCCCc2sc(N3CCc4cccc(C(=O)Nc5nc6ccccc6s5)c4C3)nc2C(=O)O)c(F)c1` the remaining binding was 100% (cell-free assay; competition with immobilised ligand; 1 µM).
With `CCCS(=O)(=O)Nc1ccc(F)c(C(=O)c2c[nH]c3ncc(-c4ccc(Cl)cc4)cc23)c1F` the inhibition was under 10% (enzyme activity; inhibitor; 1 µM).
For `O=C1NC(c2ccccn2)Sc2ccccc21` (centres unmarked), the remaining binding was 67% (cell-free assay; competition with immobilised ligand; 1 µM).
`Nc1nc(Nc2ccccc2)sc1C(=O)c1c(F)cccc1F` gave a remaining activity of 55% (enzyme activity; inhibitor; 10 µM).
For `Cn1cnc(Br)c1C1=CN(c2ncnc3[nH]cnc23)CCS1`, the inhibition was 77.6% (enzyme activity; inhibitor; radiometric; 2 µM).
`Cc1ccc(NC(=O)c2ccc(C)c(C(F)(F)F)c2)cc1C#Cc1nn(C2CCC(O)CC2)c2ncnc(N)c12` (centres unmarked) gave a remaining signal of 56% (cell-free assay; 10 µM).
`CC/C(=N\NC(=O)NCc1cccc(O)c1)c1ccc(O)c(C)c1O` has an inhibition of 82.6% (enzyme activity; inhibitor; 0.1 µM).
For `O=S(=O)(NCCNC/C=C/c1ccc(Br)cc1)c1cccc2cnccc12`, the remaining signal was 15.4% (cell-free assay; 0.5 µM).
For `CC(C)(O)[C@H]1CC[C@H](Nc2ccc3ncc(-c4cccc(C(F)(F)F)c4)n3n2)CC1`, the remaining activity was 92.8% (enzyme activity; inhibitor; 1 µM).
For `Oc1cccc(-c2nc(N3CCOCC3)c3oc4ncccc4c3n2)c1`, the remaining activity was 91% (enzyme activity; inhibitor; 10 µM).
For `CCCOc1ccc(OC)c(F)c1C(=O)c1ccc(C(=O)N[C@@H]2CNC[C@H]2NC(=O)c2ccc3[nH]ncc3c2)cc1`, the remaining activity was 6% (enzyme activity; inhibitor; 0.5 µM).
`CO[C@@H](C)c1c(Nc2ccc([C@@H](N(C)C(=O)C3CCS(=O)(=O)CC3)C(F)(F)F)cc2)cnc2cc(Cl)nn12` has a remaining binding of 100% (cell-free assay; competition with immobilised ligand; 1 µM).
`CN1CC(Oc2cnc(C#N)cc2-c2ccn3nc(NC(=O)C4CC4)cc3c2)C1` gave an inhibition of 5% (enzyme activity; inhibitor; 1 µM).
The remaining activity of `CC(C)(C)C(=O)c1sc(NC2CCCCC2)nc1N` is reported as 107% (enzyme activity; inhibitor; 10 µM).
`CCN(CC)CCNC(=O)c1c(C)[nH]c(/C=C2\C(=O)Nc3ccc(F)cc32)c1C` has a remaining signal of 72.1% (cell-free assay; 0.5 µM).
The remaining activity of `CC(C)(C)c1nc(-c2cccc(NS(=O)(=O)c3c(F)cccc3F)c2F)c(-c2ccnc(N)n2)s1` is reported as 103% (enzyme activity; inhibitor; radiometric; 1 µM).
`O=C(Nc1cnc(Oc2ccc(F)cc2)nc1)N1CCc2ncccc2[C@@H]1c1ccc(F)cc1` has a remaining binding of 100% (cell-free assay; competition with immobilised ligand; 1 µM).
With `COc1cc(Cl)c(C(=O)N[C@@H](CN[C@H]2CC[C@@H](N)CC2)Cc2ccc(C#N)cc2)cc1-c1ccc(CN[C@H](C)c2ccc(C)cc2)o1` the remaining activity was 96% (enzyme activity; inhibitor; 1 µM).
